The sample as a whole holds a higher share of hits than the screen did.
Redox H2O2 prof: compounds producing H2O2 with reducing agent – biochemical, NIH compound library profiling, artefact control for MLSCN library redox annotation, primary screen | activation, % at 10 µM | actives 0.03% (n = 200,000) | AID 878 | DTT-dependent redox cycling H2O2, phenol red/HRP absorbance; 100% = 100 µM peroxide control, 0% = buffer;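 active = activation of at least 50% relative to the plate's high and low controls in the primary single-dose screen; inactive = activation below 50%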;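 also: compound incubated with DTT at 0.8 mM final as the reducing agent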
Diaph act CS: counter-screen for diaphorase-based assays: diaphorase activators and chemical reducers | AID 1229 | activation factor at 20 µM | actives 0.005% (n = 190,000) | Diaphorase/resazurin coupled assay, resorufin fluorescence, 16 min; stronger effect = higher value; 1 = vehicle wells, 0 = NADH-free wells;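 active = diaphorase activity raised at least twofold by the compound at 20 µM; inactive = activation factor below 2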
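test system = bacterial diaphorase enzyme (C. kluyveri) | quantity = enzyme 0.07 U/mL final | reagent = NADH substrate 0.114 mM plus resazurin dye 0.1 mM, final | incubation = 16 min enzyme reaction, ambient temperature | buffer or medium = HEPES pH 7.4 buffer with MgCl2 and Tween 20 | signal = fluorescence of resorufin, 544 nm excitation, 590 nm emission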
G6PDH CS: L. mesenteroides G6PDH inhibition counter-screen; actives 0.12% (n = 200,000); inhibition, % at 5 µM; Purified L. mesenteroides G6PDH, diaphorase/resazurin coupled fluorescence, 45 min
Diaph inh CS: counter-screen for diaphorase-based assays: diaphorase inhibitors and chemical oxidizers | actives 0.69% (n = 190,000) | inhibition, % at 20 µM | diaphorase resazurin-to-resorufin fluorescence, NADH, 16 min; bacterial (C. kluyveri) enzyme, not human | AID 1217;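 active = primary screen inhibition at 20 µM above a set limit, cut at about 50% in these data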;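 also: plate controls were DMSO with full reaction for no effect and wells lacking NADH for full effect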
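System: Diaphorase enzyme from Clostridium kluyveri | Amount: Enzyme working solution with 0.14 U/mL diaphorase | Benchmarks: No-NADH positive control and DMSO neutral control | Signal: Fluorescence of resorufin formed from resazurin, Ex 544/Em 590 nm | Schedule: 16-min room-temperature incubation before reading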
Lmaj promast: reduces viability of Leishmania major promastigotes | resazurin fluorescence viability | inhibition, % at 10 µM | actives 9% (n = 200,000);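 also: promastigotes grown with compound for 44 hours at 28 °C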
PfGluPho inh: PfG6PD (Plasmodium falciparum) enzyme inhibition; inhibition, % at 20 µM; actives 0.78% (n = 350,000); AID 504690; PfGluPho enzyme, NADPH resazurin-diaphorase fluorescence;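 active = inhibition reaching at least a set limit at 20 µM in the primary screen, cut at about 59% in these data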;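 also: 0% = DMSO wells with substrate and 100% = DMSO wells lacking glucose-6-phosphate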
* marks the source's active call; other numbers are inactive results; / = no result given. Rule as the data show it, unless noted: active = inhibition above about 50%; inactive = the rest.

SMILES | Redox H2O2 prof | Diaph act CS | G6PDH CS | Diaph inh CS | Lmaj promast | PfGluPho inh
Cn1c(=O)c2sccc2n(Cc2ccccc2)c1=O | / | / | / | / | / | -14.2
Cc1nc2c(-c3ccc(F)cc3)c(C)nn2c(C)c1CCC(=O)Nc1ccccc1 | / | / | / | / | / | 5.5
CCN1CCN(CC(O)COCCOc2ccc(Br)cc2)CC1 (stereo not given) | -0.1 | 1 | 5.6 | -3.9 | -5.8 | 2.3
CCN1CCN(c2cc(C)c3cc(NC(=S)N4CCCC(C)C4)ccc3n2)CC1 (stereo not given) | -2.9 | 1.1 | 1.4 | -10.5 | 95.6* | 7.8
CC(=O)Oc1ccc2c(=O)c(Oc3ccccc3)c(C)oc2c1OC(C)=O | 0.4 | 0.3 | 22.1 | 65.4* | -2.1 | -3.4
CCOC(=O)c1cc2c(ccn2C)n1CC(=O)N1CCCC(C)C1 (stereo not given) | 3.2 | 0.8 | 15.9 | 18.1 | 10.7 | 0.2
O=c1c(Cl)c(N2CCN(c3ccccc3)CC2)cnn1C12CC3CC(CC(C3)C1)C2 | -0.7 | 0.9 | -0.8 | 7.2 | 3.8 | 0.5
COCCCN(C(=S)Nc1cccc(Cl)c1)C(C)c1ccncc1 (stereo not given) | 0.3 | 1 | 9.8 | -1.7 | 63.3* | -12.2
CN(C(=O)c1ccc(OC2CCN(CCc3ccccc3)CC2)cc1)C1CCCCC1 | 1.1 | / | 11.5 | / | 91.5* | 1.5
O=C(O)CN1C(=O)C(=O)N(Cc2ccc(Cl)cc2Cl)C1=O | / | / | / | / | / | -6.6
O=C(N/N=C\c1ccccn1)c1ccccc1O | -0.9 | 0.9 | 17.9 | 11.1 | 69.1* | -0.7
Cc1cc(Cl)ccc1N(CC(=O)NCc1ccccc1)S(C)(=O)=O | / | / | / | / | / | 7.1
Cc1ccc(OCCN2CCN(C)CC2)c([N+](=O)[O-])c1 | -0.1 | 0.8 | 1.7 | 22.0 | 95.1* | -15.0
O=Cc1ccccc1-n1cncn1 | 0.3 | 0.9 | 11.5 | 6.4 | -2.0 | -6.9
Cc1ccc2nc(Nc3nc(CSc4nnc(C)s4)cc(=O)[nH]3)nc(C)c2c1 | -1.0 | 0.8 | 7.4 | 23.1 | 37.9 | 0.6
Fc1cccc(-c2cc3nc4c(c(N5CCN(c6cnccn6)CC5)n3n2)CCCC4)c1 | 3.1 | / | / | / | -0.5 | /
CC1Cc2ccccc2N1C(=S)NC(=O)c1ccco1 (stereo not given) | 0.3 | 1 | 1.1 | -2.9 | -0.2 | 3.7
CC(C)NCCCOc1ccc(C(C)(C)c2ccccc2)cc1 | -0.1 | 0.9 | -4.0 | 12.7 | 99.3* | -7.0
CCC1(C)Cc2c(sc3nc(SC)[nH]c(=S)c23)CO1 (stereo not given) | / | / | / | / | / | 24.7
Cc1ccc(Nc2nnc(SCc3cc(=O)n4ccsc4n3)s2)c(C)c1 | 0.6 | 0.7 | 4.3 | 29.5 | 10.2 | -1.8
CCOC(=O)c1cn(-c2c(Cl)cccc2Cl)c2cc(Cl)c([N+](=O)[O-])cc2c1=O | 0.7 | 0.5 | 0.4 | 52.5* | 35.2 | -11.3
CC(C)Cn1c(-c2ccco2)csc1=Nc1cccnc1 | 2.0 | 0.8 | 3.6 | 23.6 | 58.3* | 11.1
CCCCN(C)C(=O)CC(NS(=O)(=O)c1ccc(NC(C)=O)cc1)C(C)C (stereo not given) | -0.7 | 1 | 12.9 | -3.7 | 50.2* | -0.5
Cc1ccc(/C=C2\SC(=S)N(CCCC(=O)Nc3cccnc3)C2=O)cc1 | / | / | / | / | / | -11.7
CCCCn1c(NC(=O)C2CCCCC2)nc2ccccc21 | 0.2 | 1 | 2.3 | 0.0 | 71.5* | -0.3
SMILES | Redox H2O2 prof | Diaph act CS | G6PDH CS | Diaph inh CS | Lmaj promast | PfGluPho inh
Cc1ccsc1CN(C)CC(=O)N(C)CC(=O)Nc1c(Cl)cccc1Cl | / | / | / | / | / | -6.7
COc1cc(NS(=O)(=O)c2ccc(Br)cc2)c(OC)cc1NC(=O)c1ccco1 | -0.8 | 0.8 | 6.6 | 22.2 | 91.2* | 22.0
COC(CN(C(=O)CCl)C(C(=O)NC1CCCCC1)c1ccccc1C)OC (stereo not given) | 0.1 | 1 | -0.6 | 0.0 | 67.6* | 27.5
Cc1[nH]n(-c2ccccc2)c(=O)c1/C=N/NC(=O)COc1ccccc1[N+](=O)[O-] | 0.5 | 0.5 | -0.7 | 52.9* | -13.6 | -35.0
COc1n[nH]c(C(=O)Nc2cc(Cl)ccc2Cl)c1[N+](=O)[O-] | -1.3 | 1.1 | 6.9 | -6.9 | 88.7* | -15.3
O=C(NC1CC1)C1CCN(C2CCN(C(=O)c3ccc(C(F)(F)F)cc3)CC2)CC1 | / | / | / | / | / | -6.7
O=C(CCN1CCCCCC1)c1ccccc1 | 7.3 | 0.9 | -0.6 | 13.0 | 88.2* | 10.4
COc1ccc(Br)cc1CN(C)CC(=O)Nc1cccc(S(N)(=O)=O)c1 | -1.1 | 1 | 7.0 | 0.0 | 7.4 | 24.6
CCOC(=O)C1=C(C)NC(C)=C(C(=O)OCC)C1/C=C/c1ccccc1 | 17.1 | 0.8 | -0.4 | 24.8 | 0.7 | 14.0
O=C(CCN1C(=O)c2cccc3cccc(c23)C1=O)N1CCOCC1 | -0.8 | 1.1 | 2.6 | -7.7 | 4.4 | -4.6
O=C(O)c1ccc([N+](=O)[O-])cc1-c1cc([N+](=O)[O-])ccc1C(=O)O | / | / | / | / | / | 9.8
Oc1ccccc1-c1nc(NC2CCCC2)c2ccccc2n1 | / | / | / | / | / | 10.3
COc1ccc([N+](=O)[O-])cc1NC(=O)C(C)N(C)Cc1ccc(Br)cc1 (stereo not given) | 1.0 | 0.9 | 0.1 | 7.3 | 56.6* | 23.0
CC1(C)Cc2c(cnn2-c2ccccc2)-c2c1c1ccccc1n2CC(O)CCl (stereo not given) | 2.9 | 0.8 | -1.0 | 19.8 | 100.4* | 26.6
COc1ccc(CNC2CC(C)N(C)CC2C)cc1OC (stereo not given) | / | / | / | / | / | -9.1
Cc1[nH]n2c(=O)c3c(nc2c1-c1ccc(Cl)cc1)CCC3 | -0.1 | 0.8 | 11.1 | 18.6 | 99.5* | -16.3
CCCN1C(=O)c2cccc3c(N4CCCCC4)ccc(c23)C1=O | -0.2 | 0.7 | -16.4 | 26.1 | 73.2* | 5.7
CC(C(=O)Nc1ccccc1Sc1ccccc1)N(c1ccccc1)S(C)(=O)=O (stereo not given) | 1.8 | 0.8 | 3.2 | 21.9 | 99.3* | -1.7
C[C@H]1CN([C@@H](C)CO)C(=O)CCCn2nncc2CO[C@H]1CN(C)C(=O)c1ccc2ccn(C)c2c1 | / | / | / | / | / | -2.2
CC1(C)CC(=O)C2=C(C1)OC(N)=C(C#N)C21C(=O)N(Cc2ccccc2Cl)c2ccccc21 (stereo not given) | 0.3 | 0.9 | 10.8 | 12.1 | 58.8* | 10.6
COc1cc(Cl)cc(C2NC(=S)NC(c3ccccc3)=C2C(C)=O)c1OCC(=O)O (stereo not given) | 7.2 | 1 | 9.2 | -1.2 | -8.4 | -16.3
O=C1CN(C(=O)CN2CCN(S(=O)(=O)c3ccccc3)CC2)c2ccccc2N1 | / | / | / | / | / | -0.5
COC(=O)c1ccc(CN2CCCC(CO)(Cc3ccccc3F)C2)cc1 (stereo not given) | / | / | / | / | / | -4.1
CCCCN(CC)S(=O)(=O)c1ccc(C(=O)Nc2nnc(COC)o2)cc1 | -1.3 | 0.9 | 1.4 | 6.0 | 2.2 | -26.6
